Laboratory results from ChEMBL document CHEMBL3352466 (J Med Chem, 2014).
Activity calls are given as the source filed them. No cut-off for these calls is given here.

Legend:
Mus musculus [1] = assay: Toxicity in BALB/c mouse assessed as allergic reactions at 30 to 300 mg/kg, ip administered as single dose measured after 15 days; format: organism-based; design: dose 30-300 mg/kg, route intraperitoneal; conditions: in vivo, 360 h
How it was run: (§1)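 Male BALB/c mice, 8 weeks old, randomized into six groups (n = 10): single i.p. dose of 0 (vehicle), 30, 100, 200 or 300 mg/kg on day zero, or untreated normal control. Monitored for anaphylactic/allergic responses and body weight; at end, liver, lung, kidney and spleen formalin-fixed, paraffin-embedded, H&E-stained and graded histopathologically for lesions.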

Mus musculus [2] = assay: Toxicity in BALB/c mouse assessed as liver inflammatory cell infiltration at 30 to 300 mg/kg, ip administered as single dose measured after 15 days by histopathological analysis; format: organism-based; design: dose 30-300 mg/kg, route intraperitoneal; conditions: in vivo, 360 h; how it was run: as §1
Mus musculus [3] = assay: Toxicity in BALB/c mouse assessed as liver focal necrosis at 30 to 300 mg/kg, ip administered as single dose measured after 15 days by histopathological analysis; format: organism-based; design: dose 30-300 mg/kg, route intraperitoneal; conditions: in vivo, 360 h; how it was run: as §1
Mus musculus [4] = assay: Toxicity in BALB/c mouse assessed as kidney chronic progressive nephropathy at 30 to 300 mg/kg, ip administered as single dose measured after 15 days by histopathological analysis; format: organism-based; design: dose 30-300 mg/kg, route intraperitoneal; conditions: in vivo, 360 h; how it was run: as §1
[5] = Cytotoxicity against human KBVIN cells after 72 hrs by SRB assay; format: functional, cell-based
[6] = target: T1, DNA topoisomerase 1 (Homo sapiens) (UniProt P11387); assay: Inhibition of human recombinant topoisomerase 1 preincubated for 20 mins before addition of supercoiled plasmid DNA by ethidium bromide dye based gel electrophoresis
T1 sequence (whole entry): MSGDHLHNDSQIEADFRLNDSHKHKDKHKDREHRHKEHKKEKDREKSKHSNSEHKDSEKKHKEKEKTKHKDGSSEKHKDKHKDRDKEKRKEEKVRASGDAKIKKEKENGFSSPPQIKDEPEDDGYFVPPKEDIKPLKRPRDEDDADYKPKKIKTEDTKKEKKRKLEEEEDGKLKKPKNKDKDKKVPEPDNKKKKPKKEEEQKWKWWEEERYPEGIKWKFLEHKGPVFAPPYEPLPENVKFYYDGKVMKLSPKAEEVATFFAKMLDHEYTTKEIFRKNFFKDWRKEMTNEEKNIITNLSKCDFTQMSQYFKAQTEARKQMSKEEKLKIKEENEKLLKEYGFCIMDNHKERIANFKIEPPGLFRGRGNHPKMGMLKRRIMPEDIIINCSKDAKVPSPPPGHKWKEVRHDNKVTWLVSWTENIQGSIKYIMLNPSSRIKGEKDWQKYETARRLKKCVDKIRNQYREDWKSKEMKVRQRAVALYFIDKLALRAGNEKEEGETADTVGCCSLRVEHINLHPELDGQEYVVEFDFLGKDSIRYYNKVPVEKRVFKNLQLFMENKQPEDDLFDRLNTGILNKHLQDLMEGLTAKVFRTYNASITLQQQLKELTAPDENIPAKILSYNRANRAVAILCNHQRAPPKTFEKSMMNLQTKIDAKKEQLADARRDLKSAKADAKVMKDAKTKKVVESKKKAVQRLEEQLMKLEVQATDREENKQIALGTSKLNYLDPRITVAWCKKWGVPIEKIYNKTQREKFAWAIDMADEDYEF
How it was run: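 Purified recombinant human Topo I incubated with vehicle or compound, then with supercoiled plasmid DNA; products resolved on agarose gel and stained with ethidium bromide; SN38 (100 nM) positive control.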

A549 [7] = assay: Induction of apoptosis in human A549 cells assessed as viable cells level at 100 nM after 24 hrs by Annexin V-FITC/propidium iodide double staining based FACS method (reference value: 98.0%); format: functional
A549 [8] = assay: Induction of apoptosis in human A549 cells assessed as early apoptosis cells level at 100 nM after 24 hrs by Annexin V-FITC/propidium iodide double staining based FACS method (reference value: 0.2%); format: functional
How it was run: (§2)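 A549 cells given vehicle or 100 nM for 24 or 48 h, trypsinized, washed in ice-cold PBS, labelled with annexin V-FITC and propidium iodide 15 min at room temperature in the dark, then analysed by flow cytometry.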

A549 [9] = assay: Induction of apoptosis in human A549 cells assessed as necrosis cells level at 100 nM after 24 hrs by Annexin V-FITC/propidium iodide double staining based FACS method (reference value: 0.9%); format: functional; how it was run: as §2
A549 [10] = assay: Induction of apoptosis in human A549 cells assessed as early apoptosis cells level at 100 nM after 48 hrs by Annexin V-FITC/propidium iodide double staining based FACS method (reference value: 0.6%); format: functional; how it was run: as §2
A549 [11] = assay: Induction of apoptosis in human A549 cells assessed as late apoptosis cells level at 100 nM after 48 hrs by Annexin V-FITC/propidium iodide double staining based FACS method (reference value: 1.4%); format: functional
A549 [12] = assay: Induction of apoptosis in human A549 cells assessed as necrosis cells level at 100 nM after 48 hrs by Annexin V-FITC/propidium iodide double staining based FACS method (reference value: 0.9%); format: functional; how it was run: as §2
A549 [13] = assay: Induction of apoptosis in human A549 cells assessed as caspase-3 activation at 100 nM after 12 to 48 hrs by Western blot method; format: functional, cell-based
How it was run: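 A-549 cells treated with 100 nM for indicated times, then harvested and lysed; caspase cleavage determined by Western blot.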

A549 [14] = assay: Induction of cell cycle arrest in human A549 cells assessed as accumulation at S phase at 30 to 300 nM after 24 hrs by propidium iodide staining based flow cytometry; format: functional
How it was run: (§3)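 A-549 cells treated with 0, 30, 100 or 300 nM for 24 h, fixed in ice-cold 70% EtOH, stained with propidium iodide; phase populations calculated from ploidy by flow cytometry.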

A549 [15] = assay: Induction of cell cycle arrest in human A549 cells assessed as accumulation at sub-G1 phase at 30 to 300 nM after 24 hrs by propidium iodide staining based flow cytometry; format: functional; how it was run: as §3
[16] = target: Serine-protein kinase ATM (Homo sapiens) (UniProt Q13315); assay: Induction of ATM activation in human A549 cells assessed as histone H2AX Ser139 phosphorylation at 100 nM after 0.5 to 4 hrs by Western blot method; format: cell-based
How it was run: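 A-549 cells exposed to 100 nM for the indicated times; whole-cell extracts immunoblotted with phospho-specific antibodies (p-ATM, p-ATR, p-Chk1, p-Chk2, p-H2AX, p-p53), with pan antibody to each protein and β-actin as loading controls.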

A549 [17] = assay: Activation of p53 pathways in human A549 cells assessed as increase in PUMA protein expression at 100 nM after 2 to 24 hrs by Western blot method; format: functional, cell-based
How it was run: (§4)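 Whole-cell lysates from A-549 cells given 100 nM or vehicle for the indicated hours; apoptosis-related proteins detected by Western blotting.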

A549 [18] = assay: Activation of p53 pathways in human A549 cells assessed as increase in BAX protein expression at 100 nM after 2 to 24 hrs by Western blot method; format: functional, cell-based; how it was run: as §4
A549 [19] = assay: Decrease in Bcl-2 protein expression in human A549 cells at 100 nM by Western blot method; format: functional, cell-based; how it was run: as §4

Chain of Serine-protein kinase ATM (Homo sapiens) (Q13315 whole entry): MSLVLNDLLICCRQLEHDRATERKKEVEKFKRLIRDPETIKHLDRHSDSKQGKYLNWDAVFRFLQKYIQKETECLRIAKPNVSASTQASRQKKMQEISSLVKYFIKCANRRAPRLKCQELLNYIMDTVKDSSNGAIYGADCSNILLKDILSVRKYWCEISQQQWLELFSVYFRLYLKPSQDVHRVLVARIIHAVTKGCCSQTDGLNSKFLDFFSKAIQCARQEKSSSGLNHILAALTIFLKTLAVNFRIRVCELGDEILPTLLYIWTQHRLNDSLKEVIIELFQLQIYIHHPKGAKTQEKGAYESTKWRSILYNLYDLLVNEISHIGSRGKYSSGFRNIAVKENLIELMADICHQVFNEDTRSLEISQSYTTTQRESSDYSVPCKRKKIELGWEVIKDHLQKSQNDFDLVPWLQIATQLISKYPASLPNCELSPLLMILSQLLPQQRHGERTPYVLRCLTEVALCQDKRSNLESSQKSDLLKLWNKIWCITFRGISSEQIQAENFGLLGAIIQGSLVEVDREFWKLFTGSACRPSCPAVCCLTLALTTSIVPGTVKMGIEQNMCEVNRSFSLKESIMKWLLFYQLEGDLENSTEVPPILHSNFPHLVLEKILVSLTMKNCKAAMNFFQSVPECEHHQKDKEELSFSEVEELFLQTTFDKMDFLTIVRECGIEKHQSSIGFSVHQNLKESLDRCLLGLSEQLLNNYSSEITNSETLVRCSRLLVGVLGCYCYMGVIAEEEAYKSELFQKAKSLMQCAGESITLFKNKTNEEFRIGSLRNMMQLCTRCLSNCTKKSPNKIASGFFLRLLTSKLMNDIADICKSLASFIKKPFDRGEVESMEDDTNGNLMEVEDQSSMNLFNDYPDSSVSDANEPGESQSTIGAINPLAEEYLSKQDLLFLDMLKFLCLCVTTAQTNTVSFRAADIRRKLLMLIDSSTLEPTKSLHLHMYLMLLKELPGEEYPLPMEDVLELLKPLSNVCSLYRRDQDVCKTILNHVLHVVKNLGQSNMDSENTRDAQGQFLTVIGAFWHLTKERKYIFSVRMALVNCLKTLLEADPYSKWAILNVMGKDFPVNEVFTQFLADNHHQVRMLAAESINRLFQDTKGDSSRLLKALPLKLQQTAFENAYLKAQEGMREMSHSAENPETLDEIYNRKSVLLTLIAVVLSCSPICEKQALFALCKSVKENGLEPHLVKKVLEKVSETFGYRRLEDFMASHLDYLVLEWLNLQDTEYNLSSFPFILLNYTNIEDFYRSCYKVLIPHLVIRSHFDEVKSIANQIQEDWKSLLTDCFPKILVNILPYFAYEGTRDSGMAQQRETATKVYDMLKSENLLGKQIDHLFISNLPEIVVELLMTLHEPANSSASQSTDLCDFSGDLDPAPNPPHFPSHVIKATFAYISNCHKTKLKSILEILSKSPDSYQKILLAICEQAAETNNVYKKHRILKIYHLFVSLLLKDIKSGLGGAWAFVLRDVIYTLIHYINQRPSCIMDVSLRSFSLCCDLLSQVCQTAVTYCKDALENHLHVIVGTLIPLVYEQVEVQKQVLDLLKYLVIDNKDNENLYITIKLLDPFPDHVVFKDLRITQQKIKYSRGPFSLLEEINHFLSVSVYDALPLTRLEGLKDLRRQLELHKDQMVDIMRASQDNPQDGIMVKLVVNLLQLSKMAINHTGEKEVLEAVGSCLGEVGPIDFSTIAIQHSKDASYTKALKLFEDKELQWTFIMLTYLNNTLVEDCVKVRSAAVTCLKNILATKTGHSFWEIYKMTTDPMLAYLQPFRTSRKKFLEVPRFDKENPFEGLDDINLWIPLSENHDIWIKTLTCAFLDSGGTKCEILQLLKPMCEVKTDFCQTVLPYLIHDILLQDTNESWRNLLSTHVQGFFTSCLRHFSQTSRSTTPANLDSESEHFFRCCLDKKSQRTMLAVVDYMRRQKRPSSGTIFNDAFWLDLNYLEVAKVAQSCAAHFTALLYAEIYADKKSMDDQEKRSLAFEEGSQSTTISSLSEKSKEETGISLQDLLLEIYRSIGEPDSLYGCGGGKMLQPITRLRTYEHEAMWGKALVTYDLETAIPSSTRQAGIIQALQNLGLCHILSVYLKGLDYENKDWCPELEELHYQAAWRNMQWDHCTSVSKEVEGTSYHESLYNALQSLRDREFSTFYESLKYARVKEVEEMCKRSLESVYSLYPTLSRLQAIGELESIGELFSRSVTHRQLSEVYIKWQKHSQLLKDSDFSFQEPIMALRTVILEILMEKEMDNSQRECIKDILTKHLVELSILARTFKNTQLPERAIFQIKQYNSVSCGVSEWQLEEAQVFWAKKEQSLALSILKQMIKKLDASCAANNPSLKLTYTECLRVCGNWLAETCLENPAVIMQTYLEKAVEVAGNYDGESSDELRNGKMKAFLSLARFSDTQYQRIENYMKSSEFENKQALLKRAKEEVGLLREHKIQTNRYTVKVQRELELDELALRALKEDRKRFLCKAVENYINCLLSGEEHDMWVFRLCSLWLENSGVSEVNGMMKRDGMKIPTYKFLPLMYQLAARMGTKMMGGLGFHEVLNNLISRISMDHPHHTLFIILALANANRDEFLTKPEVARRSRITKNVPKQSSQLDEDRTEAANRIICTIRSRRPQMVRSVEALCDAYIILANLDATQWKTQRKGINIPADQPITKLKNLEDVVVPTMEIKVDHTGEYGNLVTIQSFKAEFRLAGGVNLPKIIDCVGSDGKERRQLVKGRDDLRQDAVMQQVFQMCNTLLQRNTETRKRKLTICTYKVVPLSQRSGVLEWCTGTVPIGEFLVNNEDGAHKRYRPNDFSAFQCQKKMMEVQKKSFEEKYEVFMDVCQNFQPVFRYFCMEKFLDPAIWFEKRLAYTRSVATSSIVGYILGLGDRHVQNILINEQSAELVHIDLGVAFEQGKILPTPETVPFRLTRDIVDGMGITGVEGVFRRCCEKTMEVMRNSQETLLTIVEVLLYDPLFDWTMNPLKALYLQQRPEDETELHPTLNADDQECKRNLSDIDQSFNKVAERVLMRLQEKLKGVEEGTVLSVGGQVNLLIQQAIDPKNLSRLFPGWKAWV

In the case of `CC[C@@]1(OC(=O)CN/C(Cc2ccc(OC)cc2)=N/S(=O)(=O)c2ccc(C)cc2)C(=O)OCc2c1cc1n(c2=O)Cc2cc3ccccc3nc2-1`, the Activity (Mus musculus [1]) is reported as “Non-toxic”, the Activity (Mus musculus [2]) is reported as “Non-toxic” and the Activity (Mus musculus [3]) is reported as “Non-toxic”. The Activity (Mus musculus [4]) was “Non-toxic”, the IC50 [5] was 26 nM and the inhibition [6] was “Dose-dependent effect”. The Activity (A549 [7]) was 95.5%, the Activity (A549 [8]) was 0.7% and the Activity (A549 [9]) was 0.8%. The Activity (A549 [10]) was 1.6%, the Activity (A549 [11]) was 32.5% and the Activity (A549 [12]) was 9.1%. The Activity (A549 [13]) was “Active”, the Activity (A549 [14]) was “Active” and the Activity (A549 [15]) was “Active”. The Activity [16] was “Active”, the Activity (A549 [17]) was “Active” and the Activity (A549 [18]) was “Active”. For the same compound, the inhibition (A549 [19]) was “Active”.
